{"data": "Experimental data gathered from unrelated publications", "read-out": "metabolic stability", "species": "human", "note": "Each line is one published result; the experiments were not run side by side."}
{"SMILES": "CONC(=O)[C@H]1[C@@H](O)[C@@]2(O)c3c(OC)cc(OC)cc3O[C@@]2(c2ccc(OC)cc2)[C@@H]1c1ccccc1", "test system": "liver microsomes", "quantity": "microsomal CLint", "value": "11.6 µL/min/mg"}
{"SMILES": "Cn1c(=O)ccc2ccc(F)c(CCNC[C@H]3CN(c4cnc5c(n4)NC(=O)CO5)C(=O)O3)c21", "test system": "hepatocytes", "conditions": "0.5 µM", "quantity": "hepatocyte CLint", "value": "2 µL/min/10⁶ cells"}
{"SMILES": "CC(C)C[C@H](NC(=O)[C@@H]1COCCCCCCC(=O)NCC(=O)N2CCC[C@H]2C(=O)N1)C(=O)[C@@]1(C)CO1", "test system": "liver microsomes", "conditions": "2 µM, 1 h", "quantity": "scaled CLint", "value": "51.7 mL/min/kg"}
{"SMILES": "CNC(C)Cc1ccc2nsnc2c1 (stereo not shown)", "test system": "liver microsomes", "conditions": "0.5 µM", "quantity": "scaled CLint", "value": "11.2 mL/min/kg"}
{"SMILES": "COc1ccc2c(c1)[C@]13CCCC[C@@H]1[C@H](C2)N(C)CC3", "test system": "hepatocytes", "conditions": "0.5 µM, pH 7.4", "quantity": "hepatocyte CLint", "value": "19 µL/min/10⁶ cells"}
{"SMILES": "O=C(O[C@H]1CCC[C@@]2(C1)OOC1(O2)C2CC3CC(C2)CC1C3)N1CCCCC1 (stereo partly shown)", "test system": "liver microsomes", "quantity": "microsomal CLint", "value": "< 11.6 µL/min/mg"}
{"SMILES": "COCC1=N[C@@]2(O)[C@H](C(=O)N(C)OC)[C@@H](c3ccccc3)[C@]3(c4ccc(OC)cc4)Oc4cc(OC)cc(OC)c4[C@]23N1", "test system": "liver microsomes", "conditions": "1 µM, pH 7.4", "quantity": "microsomal CLint", "value": "55.8 µL/min/mg"}
{"SMILES": "C[C@]12CC[C@H]3[C@@H](CCC4=CC(=O)CC[C@@]43C)[C@@H]1CC[C@@H]2O", "test system": "hepatocytes", "conditions": "1 µM", "quantity": "hepatocyte CLint", "value": "110 µL/min/10⁶ cells"}
{"SMILES": "Cc1ncc2n1-c1ccc(Cl)cc1C(c1ccccc1F)=NC2", "test system": "hepatocytes", "conditions": "0.5 µM, pH 7.4", "quantity": "hepatocyte CLint", "value": "57.7 µL/min/10⁶ cells"}
{"SMILES": "CN1C(=O)Cc2ccc(F)c(CCNCC[C@H]3CN(c4ccc5c(n4)NC(=O)CO5)C(=O)O3)c21", "test system": "hepatocytes", "conditions": "0.5 µM", "quantity": "hepatocyte CLint", "value": "< 8.2 µL/min/10⁶ cells"}
